Laboratory results taken from ChEMBL document CHEMBL1138349 (J Med Chem, 2007).
Blank lines part the entries; values can stand above or below the compound they belong to.

Key:
[1] = biological target: T1, Muscarinic acetylcholine receptor M1 (Homo sapiens, UniProt P11229); assay: Displacement of [N-methyl-3H]scopolamine from human recombinant muscarinic M1 receptor expressed in CHO cells; assay type: cell-based
T1 sequence (P11229 whole entry): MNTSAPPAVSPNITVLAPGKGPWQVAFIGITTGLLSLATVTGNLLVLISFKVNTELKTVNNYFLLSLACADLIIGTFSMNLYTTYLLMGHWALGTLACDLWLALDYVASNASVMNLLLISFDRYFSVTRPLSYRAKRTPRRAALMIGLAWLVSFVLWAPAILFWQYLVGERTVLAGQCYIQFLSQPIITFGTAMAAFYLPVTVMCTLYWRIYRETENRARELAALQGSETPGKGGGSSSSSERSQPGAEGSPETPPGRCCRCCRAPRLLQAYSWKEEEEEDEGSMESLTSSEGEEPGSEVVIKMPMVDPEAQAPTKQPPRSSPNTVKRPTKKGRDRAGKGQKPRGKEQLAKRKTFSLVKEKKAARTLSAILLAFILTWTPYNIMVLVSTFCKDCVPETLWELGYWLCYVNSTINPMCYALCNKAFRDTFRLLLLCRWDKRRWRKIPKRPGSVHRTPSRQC

hERG (KCNH2) = hERG (KCNH2) (Homo sapiens, UniProt Q12809); assay: Inhibition of human hERG current at 1 uM
Chain of hERG (KCNH2) (Q12809 whole entry): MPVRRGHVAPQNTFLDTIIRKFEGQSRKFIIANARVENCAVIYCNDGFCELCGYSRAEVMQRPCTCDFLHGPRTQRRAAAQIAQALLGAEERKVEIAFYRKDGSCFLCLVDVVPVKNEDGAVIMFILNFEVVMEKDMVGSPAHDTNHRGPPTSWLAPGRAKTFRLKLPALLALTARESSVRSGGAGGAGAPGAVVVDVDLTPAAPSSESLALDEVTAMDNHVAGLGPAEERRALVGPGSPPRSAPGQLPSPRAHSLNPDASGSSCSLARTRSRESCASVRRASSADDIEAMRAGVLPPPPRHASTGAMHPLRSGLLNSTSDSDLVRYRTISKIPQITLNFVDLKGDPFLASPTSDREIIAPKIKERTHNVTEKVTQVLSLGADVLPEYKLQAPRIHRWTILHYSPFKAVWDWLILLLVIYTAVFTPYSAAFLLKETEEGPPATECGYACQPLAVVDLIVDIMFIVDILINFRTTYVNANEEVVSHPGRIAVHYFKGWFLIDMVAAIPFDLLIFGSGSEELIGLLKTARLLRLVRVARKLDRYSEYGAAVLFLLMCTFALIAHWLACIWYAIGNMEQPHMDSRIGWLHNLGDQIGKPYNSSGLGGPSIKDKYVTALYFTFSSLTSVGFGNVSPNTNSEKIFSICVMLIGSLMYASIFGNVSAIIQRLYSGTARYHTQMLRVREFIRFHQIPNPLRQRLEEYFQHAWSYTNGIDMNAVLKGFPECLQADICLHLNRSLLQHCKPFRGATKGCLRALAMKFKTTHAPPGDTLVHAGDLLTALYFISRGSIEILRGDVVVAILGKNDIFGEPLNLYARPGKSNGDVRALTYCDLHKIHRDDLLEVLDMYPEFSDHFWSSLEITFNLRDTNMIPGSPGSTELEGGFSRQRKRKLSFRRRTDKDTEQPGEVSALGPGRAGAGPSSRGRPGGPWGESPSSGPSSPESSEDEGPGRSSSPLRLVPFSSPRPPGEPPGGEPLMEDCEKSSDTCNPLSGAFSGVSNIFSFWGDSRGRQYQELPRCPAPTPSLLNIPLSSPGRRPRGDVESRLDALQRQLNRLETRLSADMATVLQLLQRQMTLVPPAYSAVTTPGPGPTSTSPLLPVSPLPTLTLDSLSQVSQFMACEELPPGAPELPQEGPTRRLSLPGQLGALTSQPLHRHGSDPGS

Canis familiaris = assay: Inhibition of plasma DPP4 activity in Beagle dog at 1 mg/kg, po after 7 hrs; details: Canis lupus familiaris, read-out: Inhibition
[2] = Oral bioavailability in rat at 5 mg/kg; assay type: ADME, organism-based; details: in vivo
[3] = Dissociation constant, pKa corresponding to the protonation of the quinazoline; assay type: physicochemical
[4] = Total mean residence time in cynomolgus monkey at 5 mg/kg, po; assay type: ADME, organism-based, Macaca fascicularis; design: dose 5 mg/kg, route oral; details: in vivo
Mus musculus [5] = assay: Reduction in plasma glucose excursion in db/db C57BL/KSJ mouse at 0.1 mg/kg, po by oral glucose tolerance test; details: read-out: Inhibition
[6] = Half life in cynomolgus monkey at 5 mg/kg, po; assay type: ADME, organism-based, Macaca fascicularis; design: dose 5 mg/kg, route oral; details: in vivo
Mus musculus [7] = assay: Reduction in plasma glucose excursion in db/db C57BL/KSJ mouse at 1 mg/kg, po by oral glucose tolerance test; details: read-out: Inhibition
[8] = Clearance in rat at 5 mg/kg, po and 5 mg/kg, iv; assay type: ADME, organism-based; details: in vivo
[9] = Volume of distribution at steady state in cynomolgus monkey at 5 mg/kg, po and 1.5 mg/kg, iv; assay type: ADME, organism-based, Macaca fascicularis; details: in vivo, read-out: Vdss
[10] = Distribution coefficient, log D at pH 7.4; assay type: physicochemical; details: octanol/water
[11] = Clearance in cynomolgus monkey at 5 mg/kg, po and 1.5 mg/kg, iv; assay type: ADME, organism-based, Macaca fascicularis; details: in vivo
[12] = Total mean residence time in rat at 5 mg/kg, po; assay type: ADME, organism-based; design: dose 5 mg/kg, route oral; details: in vivo
[13] = Dissociation constant, pKa corresponding to the protonation of the primary amino group; assay type: physicochemical
Rhesus monkey = assay: Inhibition of plasma DPP4 activity in rhesus monkey at 1 mg/kg, po after 7 hrs; details: Macaca mulatta, read-out: Inhibition
[14] = Oral bioavailability in cynomolgus monkey at 5 mg/kg; assay type: ADME, organism-based, Macaca fascicularis; details: in vivo
Rattus norvegicus = assay: Inhibition of plasma DPP4 activity in Han Wistar rat at 1 mg/kg, po after 7 hrs; details: read-out: Inhibition
[15] = Aqueous solubility at pH 7.4; assay type: physicochemical; details: buffer
Summary of the method: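 Solubility was measured in aqueous medium at physiological pH 7.4, using a crystalline modification of the free base.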

Mus musculus [16] = assay: Inhibition of plasma DPP4 activity in db/db C57BL/KSJ mouse at 1 mg/kg, po after 30 mins of glucose administration; details: 0.5 h, read-out: Inhibition
[17] = Volume of distribution at steady state in rat at 5 mg/kg, po and 5 mg/kg, iv; assay type: ADME, organism-based; details: in vivo, read-out: Vdss
[18] = Half life in rat at 5 mg/kg, po; assay type: ADME, organism-based; design: dose 5 mg/kg, route oral; details: in vivo

IC50 [1]: 50 nM
SMILES: CC(C)=CCn1c(N2CCC[C@H](N)C2)nc2c1c(=O)n(CC(=O)c1ccccc1)c(=O)n2C

IC50 [1]: 6160 nM
SMILES: CC#CCn1c(N2CCC[C@@H](N)C2)nc2c1c(=O)n(CC(=O)c1ccccc1)c(=O)n2C

IC50 [1]: 1130 nM
SMILES: CC#CCn1c(N2CCC[C@H](N)C2)nc2c1c(=O)n(CC(=O)c1ccccc1)c(=O)n2C

IC50 [1]: 1170 nM
SMILES: CC#CCn1c(N2CCC[C@@H](N)C2)nc2c1c(=O)n(CC(=O)c1ccccc1OCC(=O)NC)c(=O)n2C
residual activity at 1 µM (hERG (KCNH2)): 88%

IC50 [1]: 25 nM
SMILES: CC(C)=CCn1c(N2CCC[C@@H](N)C2)nc2c1c(=O)n(CC(=O)c1ccccc1)c(=O)n2C

IC50 [1]: 430 nM
SMILES: CC#CCn1c(N2CCC[C@@H](N)C2)nc2c1c(=O)n(Cc1nc(C)cc3ccccc13)c(=O)n2C
residual activity at 1 µM (hERG (KCNH2)): 78%

IC50 [1]: 26 nM
SMILES: CC(C)=CCn1c(N2CCC[C@H](N)C2)nc2c1c(=O)n(Cc1nccc3ccccc13)c(=O)n2C
residual activity at 1 µM (hERG (KCNH2)): 51%

IC50 [1]: 518 nM
SMILES: CC#CCn1c(N2CCC[C@@H](N)C2)nc2c1c(=O)n(Cc1ccc(OC)cc1)c(=O)n2C
residual activity at 1 µM (hERG (KCNH2)): 51%

IC50 [1]: 5 nM
SMILES: CC(C)=CCn1c(N2CCC[C@@H](N)C2)nc2c1c(=O)n(Cc1nccc3ccccc13)c(=O)n2C
residual activity at 1 µM (hERG (KCNH2)): 51%

SMILES: CC#CCn1c(N2CCC[C@@H](N)C2)nc2c1c(=O)n(Cc1nc(C)c3ccccc3n1)c(=O)n2C [LINAGLIPTIN]
inhibition in vivo at 1 mg/kg (Canis familiaris): > 70%
bioavailability [2]: 50.7%
pKa [3]: 1.9
IC50 [1]: 295 nM
MRT [4]: 17.4 h
inhibition in vivo at 0.1 mg/kg (Mus musculus [5]): 15%
half-life [6]: 41.4 h
inhibition in vivo at 1 mg/kg (Mus musculus [7]): 66%
clearance [8]: 37.3 mL/min/kg
Vd [9]: 15.8 L/kg
logD [10]: 0.4
clearance [11]: 15.8 mL/min/kg
MRT [12]: 14.3 h
pKa [13]: 8.6
inhibition in vivo at 1 mg/kg (Rhesus monkey): > 70%
bioavailability [14]: 50.1%
inhibition in vivo at 1 mg/kg (Rattus norvegicus): > 70%
solubility [15]: > 5000 µg/mL
inhibition in vivo at 1 mg/kg (Mus musculus [16]): 76%
Vd [17]: 5.4 L/kg
half-life [18]: 35.9 h
